According to ChEMBL document CHEMBL1687835, “Using bioluminescence to monitor treatment response in real time in mice with Mycobacterium ulcerans infection” (2011):
Calls of active or inactive are those of the source.

Experiments:
Mycobacterium ulcerans [1] = assay: Antimicrobial activity against wild type Mycobacterium ulcerans ATCC 19423 infected BALB/c mouse assessed as delay to time to foodpad swelling; format: functional, organism-based
Mycobacterium ulcerans [2] = assay: Antimicrobial activity against wild type Mycobacterium ulcerans Mu1059 infected BALB/c mouse assessed as reduction in foodpad CFU count after 4 weeks
Mycobacterium ulcerans [3] = assay: Antimicrobial activity against Mycobacterium ulcerans Mu1059 expressing luxAB from vibrio harveyi infected BALB/c mouse assessed as delay to time to foodpad swelling; format: functional
In short: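 Female BALB/c mice, 4 weeks old, were infected in the left hind footpad with 0.03 ml of bacterial suspension in PBS. From week 2 (lesion index 0), treatment ran for 4 weeks, 5 days/week, with drugs in water, 0.2 ml: RIF 10 mg/kg by gavage; STR or KAN 150 mg/kg subcutaneously. After treatment, 15 mice/group were scored weekly for 23 weeks; swelling was defined as lesion index 1.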

Mycobacterium ulcerans [4] = assay: Antimicrobial activity against Mycobacterium ulcerans Mu1059 expressing luxAB from vibrio harveyi infected BALB/c mouse assessed as reduction in foodpad CFU count after 4 weeks; format: functional, organism-based
In short: (§1)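 Preventive footpad model in female BALB/c mice: treatment started 2 weeks post-infection and was given 5 days/week for 4 weeks (RIF 10 mg/kg gavage; STR 150 mg/kg s.c.). Five mice/group were sacrificed weekly. Footpads were minced in 2 ml PBS, and serial dilutions were plated in duplicate on selective 7H11 at 32°C for 3–4 months. Detection limit was 2 CFU/footpad. Log CFU was compared with day 0 by t test or ANOVA/Dunnett.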

Mycobacterium ulcerans [5] = assay: Antimicrobial activity against recombinant Mycobacterium ulcerans Mu1059 expressing luxAB from vibrio harveyi infected BALB/c mouse assessed as reduction in foodpad relative light unit after 2 weeks relative to basal level; format: functional, organism-based
In short: (§2)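 Same preventive schedule, with five mice/group sacrificed weekly. Each minced footpad homogenate (in 2 ml PBS) was read by taking a 200-µl sample, adding 20 µl of 1% decanal, and measuring light for 4 s immediately on a luminometer, in duplicate. Log-transformed RLU was compared with day 0 by unpaired t test or one-way ANOVA with Dunnett's posttest (alpha 0.05).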

Mycobacterium ulcerans [6] = assay: Antimicrobial activity against recombinant Mycobacterium ulcerans Mu1059 expressing luxAB from vibrio harveyi infected BALB/c mouse assessed as reduction in foodpad CFU count after 1 week relative to basal level; format: functional, organism-based; in short: as §1
Mycobacterium ulcerans [7] = assay: Antimicrobial activity against recombinant Mycobacterium ulcerans Mu1059 expressing luxAB from vibrio harveyi infected BALB/c mouse assessed as reduction in foodpad CFU count after 2 weeks relative to basal level; format: functional, organism-based; in short: as §1
Mycobacterium ulcerans [8] = assay: Antimicrobial activity against recombinant Mycobacterium ulcerans Mu1059 expressing luxAB from vibrio harveyi infected BALB/c mouse assessed as reduction in foodpad relative light unit after 1 week relative to basal level; format: functional, organism-based; in short: as §2

Row | Structure (SMILES) | Activity (Mycobacterium ulcerans [1]) | Activity (Mycobacterium ulcerans [2]) | Time (Mycobacterium ulcerans [3]) [weeks] | Activity (Mycobacterium ulcerans [4]) | Activity (Mycobacterium ulcerans [5]) | Activity (Mycobacterium ulcerans [6]) | Activity (Mycobacterium ulcerans [7]) | Activity (Mycobacterium ulcerans [8])
1 | NC[C@H]1O[C@H](O[C@H]2[C@H](O)[C@@H](O[C@H]3O[C@H](CO)[C@@H](O)[C@H](N)[C@H]3O)[C@H](N)C[C@@H]2N)[C@H](O)[C@@H](O)[C@@H]1O [KANAMYCIN] | inactive | Active | 3 | inactive | – | – | – | –
2 | CN[C@@H]1[C@H](O[C@H]2[C@H](O[C@H]3[C@H](O)[C@@H](O)[C@H](N=C(N)N)[C@@H](O)[C@@H]3N=C(N)N)O[C@@H](C)[C@]2(O)C=O)O[C@@H](CO)[C@H](O)[C@H]1O | inactive | – | – | Active | Active | Active | Active | Active
